An excerpt weighted towards active compounds, which were near 12% of everything screened.
Diaphorase inh: inhibits diaphorase or chemically oxidizes, flagging diaphorase assay artifacts; diaphorase resazurin-to-resorufin fluorescence, NADH, 16 min; bacterial (C. kluyveri) enzyme, not human; inhibition, % at 20 µM; 190,000 compounds, 0.69% hits;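 active = primary screen inhibition at 20 µM above a set limit, cut at about 50% in these data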;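 note: plate controls were DMSO with full reaction for no effect and wells lacking NADH for full effect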
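Assay system – diaphorase enzyme from Clostridium kluyveri · Amount – diaphorase 0.14 U/mL (working solution) · Times – reaction incubation of 16 min at room temperature · Controls – No-NADH positive control and DMSO neutral control · Signal – resorufin fluorescence 544/590 nm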
Diaphorase act: activates diaphorase or chemically reduces, flagging diaphorase assay artifacts; Diaphorase/resazurin coupled assay, resorufin fluorescence, 16 min; active compounds read high; 1 = vehicle wells, 0 = NADH-free wells; activation factor at 20 µM; 190,000 compounds, 0.005% hits;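 active = diaphorase activity raised at least twofold by the compound at 20 µM; inactive = activation factor below 2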
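Assay system: Purified diaphorase enzyme from Clostridium kluyveri | Amount: Enzyme 0.07 U/mL final | Dosing: Compound 20 µM once, DMSO 1% | Timing: 16 min reaction at room temperature | Detection: Fluorescence, excitation 544 nm and emission 590 nm | Evaluation: Higher resorufin formation from activation or reduction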
L major viab: inhibitors of Leishmania major promastigote growth; Leishmania major promastigotes, resazurin fluorescence viability; inhibition, % at 10 µM; 200,000 compounds, 9% hits; AID 1063; in the data active = inhibition above about 50%;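 note: promastigotes grown with compound for 44 hours at 28 °C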
Cl transport mod: KCC2 (human) Cl- transport modulation. B-score of Tl+ flux slope (higher = more flux/activation; lower = inhibition) at 10 µM. 190,000 compounds, 2.2% hits. AID 1456. KCC2 cells, thallium flux FluoZin-2 fluorescence;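 active = thallium flux slope and its plate-corrected score both differing from the plate sample mean at a set confidence after two filtering rounds, in either direction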;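 note: slope of fluorescence scaled to starting intensity during 10 to 20 s after thallium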
ROMK primary: modulates human ROMK potassium channel activity; P48048; Tet-inducible ROMK, thallium flux fluorescence; actives lie on both sides; B-score at 10 µM; 130,000 compounds, 2% hits; AID 1918;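 active = signal ratio slope over the read window, or its plate-corrected B-score, at least 3 SD from the plate mean, either direction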;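 note: B-score of the F/F0 ratio slope over 7 to 12 s after thallium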
WT yeast gro inh: growth inhibition of WT yeast, mitochondrial fusion screen. mitochondrial fusion phenotypic screen, WT strain. inhibition, % at 10 µM. 190,000 compounds, 2.1% hits. AID 1362; in the data active = inhibition above about 58%; tested in S. cerevisiae
KCC2 secondary: KCC2 (human) modulation, secondary assay; normalised thallium flux (F/F0 slope) at 10 µM; 3,700 compounds, 15% hits; shares compounds with Cl transport mod; HEK293-KCC2, thallium flux, FluoZin2 fluorescence; active compounds read high;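 active = thallium flux slope above the same plate's solvent-only control mean plus 3 SD; inconclusive = the two replicate wells disagree; inactive = no significant difference from solvent-only control wells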
KCC2 bumet counter: thallium flux despite bumetanide block in KCC2 cells, secondary assay 3; 3,700 compounds, 49% hits; shares compounds with Cl transport mod; normalized thallium flux at 10 µM; HEK293-KCC2 + bumetanide/ouabain, thallium flux FluoZin2; active compounds read high;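 active = thallium entry rate above the same plate's blocked-transporter control wells by more than 3 SD; inconclusive = the two repeat wells disagree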;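 note: raw slope of fluorescence over initial fluorescence between 10 and 20 s after thallium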
KCC2 sec2: confirmation of human KCC2 transport modulators; shares compounds with Cl transport mod; HEK293-KCC2, thallium flux FluoZin2 fluorescence; actives lie on both sides; F/F0 rise rate, 10–20 s post-thallium; normalized thallium flux at 10 µM; 3,700 compounds, 23% hits; AID 1715;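 active = thallium flux slope more than 3 SD above or below the plate's solvent-only control mean, mostly below; inconclusive = the two repeat wells disagreed; inactive = no significant shift from solvent-only controls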;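 note: raw slope with 0.1% DMSO as baseline and bumetanide as block control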
HEK293 Tl flux: counter-screen for KCC2 modulators: effect in parental HEK293 cells. thallium flux FluoZin2, ouabain; baseline-ratio fluorescence slope, 10–20 s after thallium. thallium flux rate (normalised fluorescence) at 10 µM. 3,700 compounds, 46% hits. AID 1716. shares compounds with Cl transport mod;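 active = thallium flux rate significantly above the same plate's solvent-only control wells, beyond their mean plus 3 SD; inconclusive = the two replicate wells gave conflicting results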
KCC2 retest ouab: modulates human KCC2 on retest with ouabain; shares compounds with Cl transport mod; HEK293-KCC2, thallium flux FluoZin2 fluorescence; bidirectional: low = inhibitor, high = activator; raw Tl+ flux slope (below DMSO = inhibition, above = activation) at 10 µM; 3,700 compounds, 48% hits;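 active = thallium flux slope beyond 3 SD from same-plate DMSO control mean in most replicates, usually higher, sometimes lower; inconclusive = repeat tests gave conflicting results; inactive = no significant difference from controls in most replicates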;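 note: slope of initial-normalized fluorescence between seconds 10 and 20 after thallium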
HEK293 Tl flux2: counter-screen for KCC2 modulators: effect in parental HEK293 cells | thallium flux FluoZin-2 fluorescence slope | 3,700 compounds, 33% hits | shares compounds with Cl transport mod | thallium flux slope at 10 µM;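 active = thallium flux slope above the same plate's solvent-control mean plus 3 SD in both duplicate wells; inconclusive = duplicate wells that disagreed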;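 note: run without ouabain in cells lacking the KCC2 cotransporter; slope of fluorescence scaled to its starting value between 10 and 20 s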
Starred values were filed as active, the others as inactive; ? = inconclusive; . = no result shown.

SMILES	Diaphorase inh	Diaphorase act	L major viab	Cl transport mod	ROMK primary	WT yeast gro inh	KCC2 secondary	KCC2 bumet counter	KCC2 sec2	HEK293 Tl flux	KCC2 retest ouab	HEK293 Tl flux2
NC(=O)c1ccc(NC(=O)c2ccc(CN3CCOCC3)cc2)cc1	2.7	1	-4.1	1.51	0.587	7.7	.	.	.	.	.	.
CCCc1cc(-c2n[nH]c(=S)n2CC)cs1	5.8	0.9	-0.8	.	1.65	39.3	0.0132*	0.0204*	0.0314	0.0136*	0.0258	0.0119*
CCOC(=O)N1CCN(C(=S)NC(=O)c2c(-c3c(Cl)cccc3Cl)noc2C)CC1	15.3	0.8	14.9	11*	-1.7	27.9	?	0.0326*	?	0.018*	0.0316*	0.0188*
CCCSC1=C(C#N)C2(CCCCC2)C(C#N)=C(N)N1	21.9	0.8	43.4	-1.72	-0.0124	6.8	.	.	.	.	.	.
COc1ccccc1Nc1cc(C(=O)N2CCc3ccccc3C2)c2ccccc2n1	19.4	0.8	15.3	-1.41	-0.242	54.7	.	.	.	.	.	.
O=C1c2ccccc2C(=O)N1CC1c2ccccc2CCN1C(=O)CN1CCOCC1 (centres undefined)	15.5	0.8	0.5	0.374	-0.174	-6.2	.	.	.	.	.	.
CCOC(=O)c1cnc2ccccc2c1Nc1ccc(C(=O)O)cc1	16.7	0.8	-9.7	-0.438	-0.483	-34.4	.	.	.	.	.	.
Cc1cccc(N2CN(Cc3ccco3)CNC2=S)c1C	9.1	0.9	-8.0	-0.316	.	4.6	.	.	.	.	.	.
CCC(C)(C(=O)NC1CCCC1)N(C(=O)Cc1cccs1)c1c(C)n(C)n(-c2ccccc2)c1=O (centres undefined)	-1.0	1	-2.2	0.504	0.299	-4.0	.	.	.	.	.	.
CCOC(=O)CNC(=O)c1cccnc1Oc1ccc(Cl)cc1	.	.	.	-0.0888	-0.385	.	.	.	.	.	.	.
O=C(O)CCS(=O)(=O)c1ccccc1Cl	1.5	1	-4.8	-0.591	1.48	-3.4	.	.	.	.	.	.
Cc1nn(CC(=O)O)c2ccccc12	15.0	0.8	-5.3	6.56*	.	-7.9	0.0093	0.00643	0.0285	0.0076	0.0563	0.00947
Cc1ccc(-n2[nH]c(C)c(/C=N/Nc3ccc([N+](=O)[O-])cc3[N+](=O)[O-])c2=O)cc1	21.1	0.8	-17.9	-4.69*	.	46.6	0.00644	0.011*	0.0297	0.0072	?	0.00954
COc1cc(NC(=O)C2CCCO2)c(OC)cc1Cl (centres undefined)	12.7	0.9	-4.9	0.106	.	-7.5	.	.	.	.	.	.
CN(CCO)c1cnccn1	5.4	0.9	-6.8	-0.02	-0.0224	-23.3	.	.	.	.	.	.
COC(=O)CNC(=S)NC(=O)c1ccc(C(C)(C)C)cc1	19.2	0.8	0.6	6.32*	-0.998	21.0	0.00542	0.0146*	0.0323	0.0108*	?	?
O=C(O)/C=C/c1cn(Cc2ccccc2)nc1-c1ccc(Cl)cc1	-5.7	1.1	-2.1	-4.74*	0.239	-9.4	?	0.00601	?	0.00624	0.0121*	0.0101
NS(=O)(=O)c1cccc(NC(=S)NCc2ccc3c(c2)OCO3)c1	6.5	0.9	6.5	0.827	0.739	2.8	.	.	.	.	.	.
CC1CCN(C(=O)CSc2ccc(-c3ccccc3)nn2)CC1	14.8	0.9	44.1	-3.16*	0.128	-1.0	?	0.00673	0.0311	0.00755	0.0158*	0.0109
O=C1OCCC1Sc1ncnc2sc3c(c12)CCC3 (centres undefined)	10.2	0.9	-1.4	3.34*	0.00896	46.4	0.00549	0.0241*	?	0.018*	?	0.0178*
CC(=O)c1cc(F)ccc1OCC(=O)N1CCN(c2ccc(F)cc2)CC1	6.8	0.9	-4.8	-2.13	-1.11	3.4	.	.	.	.	.	.
Cc1ccc(C(=O)CCC2CCCCC2=O)cc1 (centres undefined)	5.3	0.9	-0.7	.	1.03	-16.1	0.00582	0.0119*	0.0308	0.00746	?	0.0105
O=C(NC(=S)Nc1cc(Cl)ccc1O)c1cccc(Br)c1	.	.	.	6.52*	.	.	0.00779	0.0309*	0.0357	0.0137*	0.0271*	0.0177*
O=C(COC(=O)COc1ccc(Cl)cc1Cl)Nc1cccnc1Cl	-3.0	1	-4.4	-0.567	0.332	7.4	.	.	.	.	.	.
S=C(NCCc1cnc[nH]1)NC1CCCC1	6.4	0.9	-5.8	0.778	0.0939	-9.1	.	.	.	.	.	.
SMILES	Diaphorase inh	Diaphorase act	L major viab	Cl transport mod	ROMK primary	WT yeast gro inh	KCC2 secondary	KCC2 bumet counter	KCC2 sec2	HEK293 Tl flux	KCC2 retest ouab	HEK293 Tl flux2
N#C/C(=C\c1c(Cl)cccc1Cl)c1nc2ccccc2[nH]1	.	.	.	-0.84	.	.	.	.	.	.	.	.
CN(C[C@H](Cc1ccccc1)N(C[C@H](Cc1ccccc1)N(CC1(c2ccccc2)CC1)N=O)N=O)N=O	42.5	0.6	11.6	-2.41	.	-3.1	.	.	.	.	.	.
CC(NCc1ccc(F)cc1)C(=O)Nc1cc(S(=O)(=O)N2CCCCC2)ccc1Cl (centres undefined)	15.4	0.8	61.6*	-4.74*	0.92	2.0	0.0105	0.00803*	?	0.00645	0.0158*	0.0103
Cc1oc(-c2ccccc2Cl)nc1CSc1nc2c(c(=O)[nH]1)CCC2	10.8	0.9	-0.1	-2.29	-1.41	1.2	.	.	.	.	.	.
Cc1c(NC(=O)CN2C(=O)c3ccccc3S2(=O)=O)c(=O)n(-c2ccccc2)n1C	5.1	0.9	-7.7	3.43*	1.23	0.7	0.00766	0.0051	0.0348	0.00786	0.0212	?
Cc1ccc(SCC(=O)N2CCOCC2)cc1	-6.1	1.1	-6.1	0.194	.	-2.6	.	.	.	.	.	.
O=C(NC(=S)NCCC1=CCCCC1)c1ccco1	6.1	0.9	10.3	79.3*	-0.147	44.9	0.0336*	0.162*	0.0461*	?	0.113*	0.0375*
O=C(COc1ccccc1/C=C1\SC(=O)NC1=O)Nc1ccc(F)cc1	28.0	0.7	-2.6	-3.14*	0.483	-8.7	0.00755	0.00679	0.0321	0.00356	0.0134*	0.0106
O=C(NCc1ccco1)C12CC3CC(CC(C3)C1)C2	0.6	1	-0.5	-0.833	-0.00931	-24.6	.	.	.	.	.	.
CCOC(=O)C1=C2NC(=O)c3ccccc3N2C(=O)C1	14.3	0.9	-6.2	40.2*	0.294	-41.8	0.0142*	0.0908*	0.0369	0.0367*	0.0693*	0.018*

Screening results as filed in PubChem BioAssay.
